# In the RNAGym collection of RNA variant scans (doi:10.1002/anie.201605470):
# B1: Osa-1-4 twister ribozyme (parent)
# chain: CCGCCUAACACUGCCAAUGCCGGUCCCAAGCCCGGAUAAAAGUGGAGGGGGCGG
# Variants of: B1
# Assay: self-cleavage, relative activity (ratio to wild type); higher = more cleavage; co-transcriptional
# How it was run: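 For each read, cleavage status was taken from whether upstream sequence was present. The reads came from an Oryza sativa twister ribozyme of 54 nucleotides, whose DNA template was synthesised with 97 % wild-type base and 1 % of each other base at the 48 positions downstream of the cleavage site. The template was transcribed in vitro at 37 °C for 2 h with co-transcriptional self-cleavage, and the RNA was reverse-transcribed using a template-switching oligonucleotide, PCR-amplified and deep-sequenced. Relative activity is the fraction cleaved normalised to wild type.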
row,Variant,self-cleavage
1,CCGCCUAACACUGCCAAUGCCGGUCUCAAGCCCGGAUAAAAGUGAAGGGGGCGG [C26U G45A],0.07
2,CCGCCUAACACUGCCAAUGCCGGUCCAAAGCCCGUAUAAAAGUGGAGGGGGCGG [C27A G35U],0.16
3,CCGCCUAACACUGCCAAUGCCGGUCCAAAGCCCGAAUAAAAGUGGAGGGGGCGG [C27A G35A],0.39
4,CCGCCUAACACUGCCAAUGCCGGUCCAAAGCCCGCAUAAAAGUGGAGGGGGCGG [C27A G35C],0.07
5,CCGCCUAACACUGCCAAUGCCGGUCCAAAGCCCGGAUAAAAGUGGAGGGAGCGG [C27A G50A],0.22
6,CCGCCUAACACUGCCAAUGCCGGACUCAAGCCCGGAUAAAAGUGGAGGGGGCGG [C26U U24A],0.06
7,CCGCCUAACACUGCCAAUGCCGGCCUCAAGCCCGGAUAAAAGUGGAGGGGGCGG [C26U U24C],0.07
8,CCGCCUAACACUGCCAAUGCCGGGCUCAAGCCCGGAUAAAAGUGGAGGGGGCGG [C26U U24G],0.04
9,CCGCCUAACACUGCCAAUGCCGGUCUCAAGCCCGGAAAAAAGUGGAGGGGGCGG [C26U U37A],0.79
10,CCGCCUAACACUGCCAAUGCCGGUCUCAAGCCCGGAGAAAAGUGGAGGGGGCGG [C26U U37G],1.03
11,CCGCCUAACACUGCCAAUGCCGGUCUCAAGCCCGGACAAAAGUGGAGGGGGCGG [C26U U37C],1
12,CCGCCUAACACUGCCAAGGCCGGUCUCAAGCCCGGAUAAAAGUGGAGGGGGCGG [C26U U18G],0.93
13,CCGCCUAACACUGCCAAAGCCGGUCUCAAGCCCGGAUAAAAGUGGAGGGGGCGG [C26U U18A],0.88
14,CCGCCUAACACUGCCAACGCCGGUCUCAAGCCCGGAUAAAAGUGGAGGGGGCGG [C26U U18C],0.88
15,CCGCCUAACACGGCCAAUGCCGGUCUCAAGCCCGGAUAAAAGUGGAGGGGGCGG [C26U U12G],0.23
16,CCGCCUAACACCGCCAAUGCCGGUCUCAAGCCCGGAUAAAAGUGGAGGGGGCGG [C26U U12C],0.09
17,CCGCCUAACACAGCCAAUGCCGGUCUCAAGCCCGGAUAAAAGUGGAGGGGGCGG [C26U U12A],0.2
18,CCGCCUAACACUGCCAAUGCCGGUCCAAAGCCCGGAUAAAAAUGGAGGGGGCGG [C27A G42A],0.08
19,CCGCCUAACACUGCCAAUGCCGGUCCAAAGCCCGGAUAAAAUUGGAGGGGGCGG [C27A G42U],0.05
20,CCGCCUAACACUGCCAAUGCCGGUCCAAAGCCCGGAUAAAACUGGAGGGGGCGG [C27A G42C],0.06
21,CCGCCUAACACUGCCAAUGCCGGUCUCAAGCCCGGAUAAAAGUGGAGGGGACGG [C26U G51A],0.45
22,CCGCCUAACACUGCCAAUGCCGGUCUCAAGCCCGGAUAAAAGUGGAGGGGUCGG [C26U G51U],0.17
23,CCGCCUAACACUGCCAAUGCCGGUCUCAAGCCCGGAUAAAAGUGGAGGGGCCGG [C26U G51C],0.07
24,CCGCCUAACACUGCCAAUGCCGGUCUCAAGCCCGGAUAAAAGUGGAGGGGGCCG [C26U G53C],0.08
25,CCGCCUAACACUGCCAAUGCCGGUCUCAAGCCCGGAUAAAAGUGGAGGGGGCAG [C26U G53A],0.22

row,Variant,self-cleavage
1,CCGCCUAACACUGCCAAUGCCGGUCUCAAGCCCGGAUAAAAGUGGAGGGGGCUG [C26U G53U],0.11
2,CCGCCUAACACUGCCAAUGCCGGUCUCAAGCCCGGAUAAAAGUGGAGGGGGCGA [C26U G54A],0.38
3,CCGCCUAACACUGCCAAUGCCGGUCUCAAGCCCGGAUAAAAGUGGAGGGGGCGC [C26U G54C],0.3
4,CCGCCUAACACUGCCAAUGCCGGUCUCAAGCCCGGAUAAAAGUGGAGGGGGCGU [C26U G54U],0.62
5,CCGCCUAACACUGCCAAUGCCGGUCCAAAGCCCGGAUAAAAGUGGAGGGGGAGG [C27A C52A],0.23
6,CCGCCUAACACUGCCAAUGCCGGUCCAAAGCCCGGAUAAAAGUGGAGGGGGGGG [C27A C52G],0.25
7,CCGCCUAACACUGCCAAUGCCGGUCCAAAGCCCGGAUAAAAGUGGAGGGGGUGG [C27A C52U],0.33
8,CCGCCUAACACUGCCAAUGCCGGUCUCAAGCCCGGAUAAAAGUGGAGGGUGCGG [C26U G50U],0.52
9,CCGCCUAACACUGCCAAUGCCGGUCUCAAGCCCGGAUAAAAGUGGAGGGCGCGG [C26U G50C],0.26
10,CCGCCUAACACUGCCAAUGCCGGUCUCAAGCCCGGAUAAAAGUGGAGGGAGCGG [C26U G50A],0.92
11,CCGCCUAACACUGCCAAUGCCGGUCCAAAGCCCGGAUAAAAGUGCAGGGGGCGG [C27A G45C],0.03
12,CCGCCUAACACUGCCAAUGCCGGUCCAAAGCCCGGAUAAAAGUGUAGGGGGCGG [C27A G45U],0.07
13,CCGCCUAACACUGCCAAUGCCGGUCCAAAGCCCGGAUAAAAGUGAAGGGGGCGG [C27A G45A],0.06
14,CCGCCUAACACUGCCAAUGCCGGUCCAAAGCCCGGAUAAAAGUGGAGGCGGCGG [C27A G49C],0.03
15,CCGCCUAACACUGCCAAUGCCGGUCCAAAGCCCGGAUAAAAGUGGAGGAGGCGG [C27A G49A],0.04
16,CCGCCUAACACUGCCAAUGCCGGUCCAAAGCCCGGAUAAAAGUGGAGGUGGCGG [C27A G49U],0.04
17,CCGCCUAACACUGCCAAUGCCGGUCUCAAGCCCGGAUAAAAGUUGAGGGGGCGG [C26U G44U],0.71
18,CCGCCUAACACUGCCAAUGCCGGUCUCAAGCCCGGAUAAAAGUCGAGGGGGCGG [C26U G44C],0.92
19,CCGCCUAACACUGCCAAUGCCGGUCCAAAGACCGGAUAAAAGUGGAGGGGGCGG [C27A C31A],0.06
20,CCGCCUAACACUGCCAAUGCCGGUCCAAAGUCCGGAUAAAAGUGGAGGGGGCGG [C27A C31U],0.09
21,CCGCCUAACACUGCCAAUGCCGGUCCAAAGGCCGGAUAAAAGUGGAGGGGGCGG [C27A C31G],0.04
22,CCGCCUAACACUGCCAAUGCCGGUCUCAAGCCCGGAUAAAAGUGGAGGUGGCGG [C26U G49U],0.06
23,CCGCCUAACACUGCCAAUGCCGGUCUCAAGCCCGGAUAAAAGUGGAGGAGGCGG [C26U G49A],0.06
24,CCGCCUAACACUGCCAAUGCCGGUCUCAAGCCCGGAUAAAAGUGGAGGCGGCGG [C26U G49C],0.06
